For test [1], the system named is Prunus dulcis. The test can be described thus: Inhibition of almond seed beta-glucosidase assessed as residual hydrolysis of p-nitrophenyl-beta-D-glucopyranoside at 1 mM pre-incubated for 1 hr by Lineweaver-Burk plot analysis. An outline of the steps: (§1)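 Each enzyme was pre-incubated with inhibitor (10 µM to 1000 µM) at its optimal pH for 1 h at 37 °C. Hydrolysis was initiated with 2 mM p-nitrophenyl glycopyranoside substrate prepared in 0.025 M citrate, pH 4.0, and quenched with 0.05 M borate, pH 9.8. p-Nitrophenol was read at 405 nm, with controls lacking inhibitor run in parallel. Ki and mode of inhibition were derived from Lineweaver–Burk plots.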

Test [2] concerns Canavalia ensiformis. The test can be described thus: Inhibition of jack bean N-acetyl-beta-D-glucosaminidase assessed as p-nitrophenol release at 1 mM pre-incubated for 1 hr by spectrometric analysis. An outline of the steps: as §1
For test [3], the system named is Prunus dulcis. The test can be described thus: Inhibition of almond seed beta-galactosidase assessed as residual hydrolysis of p-nitrophenyl-beta-D-galactopyranoside at 1 mM pre-incubated for 1 hr by Lineweaver-Burk plot analysis. An outline of the steps:
as §1

Test [4] concerns Canavalia ensiformis. The test can be described thus: Inhibition of jack bean N-acetyl-beta-D-glucosaminidase assessed as p-nitrophenol release at 1 mM pre-incubated for 1 hr by Lineweaver-Burk plot analysis. An outline of the steps: as §1
Test [5] in a line: Inhibition of baker's yeast alpha-glucosidase assessed as residual hydrolysis of p-nitrophenyl-alpha-D-glucopyranoside pre-incubated for 1 hr by Lineweaver-Burk plot analysis. On the set-up: species or system Saccharomyces cerevisiae. An outline of the steps:
as §1

Test [6] concerns Canavalia ensiformis. In words: Inhibition of jack bean alpha-mannosidase assessed as residual hydrolysis of p-nitrophenyl-alpha-D-mannopyranoside at 1 mM pre-incubated for 1 hr by Lineweaver-Burk plot analysis. An outline of the steps:
as §1

Test [7] can be described thus: Inhibition of baker's yeast alpha-glucosidase assessed as residual hydrolysis of p-nitrophenyl-alpha-D-glucopyranoside pre-incubated for 1 hr by spectrometric analysis. On the set-up: species or system Saccharomyces cerevisiae. An outline of the steps: as §1
The test system of test [8] is Geobacillus toebii. In words: Inhibition of Geobacillus toebii BK1 alpha-galactosidase assessed as residual hydrolysis of p-nitrophenyl-alpha-D-galactopyranoside at 1 mM pre-incubated for 1 hr by Lineweaver-Burk plot analysis. An outline of the steps: (§2)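 The enzyme was pre-incubated with inhibitor (10 µM to 1000 µM) for 1 h at 60 °C at the enzyme's optimal pH. The reaction was started with 2 mM p-nitrophenyl glycopyranoside made up in 0.025 M citrate buffer, pH 4.0. It was stopped with 0.05 M borate buffer, pH 9.8, and released p-nitrophenol was read at 405 nm against inhibitor-free controls. Ki and inhibition type came from Lineweaver–Burk plots.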

The subject of a further test is Saccharomyces cerevisiae. In words: Inhibition of baker's yeast alpha-glucosidase assessed as residual hydrolysis of p-nitrophenyl-alpha-D-glucopyranoside at 1 mM pre-incubated for 1 hr by Lineweaver-Burk plot analysis. An outline of the steps:
as §1

Test [9] in a line: Inhibition of Geobacillus toebii BK1 alpha-galactosidase assessed as residual hydrolysis of p-nitrophenyl-alpha-D-galactopyranoside pre-incubated for 1 hr by Lineweaver-Burk plot analysis. An outline of the steps:
as §2

Test [10] relates to Geobacillus toebii. The test can be described thus: Competitive inhibition of Geobacillus toebii BK1 alpha-galactosidase assessed as residual hydrolysis of p-nitrophenyl-alpha-D-galactopyranoside pre-incubated for 1 hr by Lineweaver-Burk plot analysis. An outline of the steps: as §2
Test [11] can be described thus: Inhibition of Geobacillus toebii BK1 alpha-galactosidase assessed as residual hydrolysis of p-nitrophenyl-alpha-D-galactopyranoside pre-incubated for 1 hr by spectrometric analysis. An outline of the steps: as §2
A short description of test [12]: Inhibition of sweet almond beta-glucosidase. On the set-up: species or system Prunus dulcis. An outline of the steps:
as §1

Calls of active or inactive are those of the source. The calls are words filed in the database; no cut-off is given here.

Consider `OCC[C@@H]1CNC[C@H](O)[C@@H](O)[C@@H]1O`, for which the inhibition entry with Prunus dulcis [1], in the test with Prunus dulcis [3], in the test with Canavalia ensiformis [4], in the test with Canavalia ensiformis [6] and in the test with Geobacillus toebii [8] was “inactive” each time. Moreover, in the test with Canavalia ensiformis [2], the inhibition is less than 50%. In addition, in test [5], the Ki was determined as 131 µM. Moreover, the IC50 in test [7] was found to be 675 µM.

As for `CN1C[C@@H](CCO)[C@@H](O)[C@H](O)C1`, the inhibition entry in the test on Prunus dulcis [1], in the test on Prunus dulcis [3], in the test on Canavalia ensiformis [4], in the test with Saccharomyces cerevisiae and in the test on Canavalia ensiformis [6] was “inactive” throughout. Further, the inhibition in the test with Canavalia ensiformis [2] was less than 50%. Also, the inhibition constant (Ki) in [9] turned out to be 54 µM. Moreover, the inhibition result with Geobacillus toebii [10] is “Active”. The IC50 in test [11] worked out at 50 µM.

In the case of `OC[C@H]1CNC[C@@H](O)[C@@H]1O` [AFEGOSTAT], the Ki in test [12] was 0.11 µM.

Consider `OCC[C@@H]1CNC[C@@H](O)[C@@H]1O`, for which the inhibition result in the test on Prunus dulcis [1], in the test with Prunus dulcis [3], in the test with Canavalia ensiformis [4], in the test with Saccharomyces cerevisiae and with Canavalia ensiformis [6] was “inactive” in each case. In addition, in the test with Canavalia ensiformis [2], the inhibition was less than 50%. The Ki in test [9] amounted to 66 µM. Also, in the test with Geobacillus toebii [10], the inhibition result was “Active”. Besides, the IC50 in test [11] was 65 µM.

As a reminder, the inhibition is how much of the control response was suppressed. Usually Ki stands for a dissociation constant, usually derived from enzyme kinetics or from competition with a known ligand. Usually IC50 stands for the concentration needed to halve the response being measured.

The values above are taken from ChEMBL document CHEMBL1828576, “Synthesis of new six- and seven-membered 1-N-iminosugars as promising glycosidase inhibitors” (Bioorg Med Chem, 2011).
